Experimental data from ChEMBL document CHEMBL4138082 (Eur J Med Chem, 2017).
Calls of active or inactive are those of the source. The calls are words filed in the database; no cut-off is given here.

What was measured:
L02 = experiment: Cytotoxicity against human L02 cells assessed as reduction in cell viability after 72 hrs by MTT assay; type: cell-based; details: L02, 72 h
In short: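 MTT assay. Cells were seeded and grown 24 h at 37 °C in 5% CO2, then exposed to compound or left untreated for 72 h. MTT (5 mg/mL stock) was added for 4 h and the formazan dissolved in DMSO. OD was read at 570 nm. IC50 is the concentration giving 50% growth inhibition, reported as mean ± SD of three independent experiments. Vehicle reference was 0.1% DMSO.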

[1] = Drug metabolism in human L02 cells assessed as NO release by measuring nitrite formation at 100 uM after 1 hr by Griess assay; type: ADME, cell-based; details: l02, 1 h
In short: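 HepG-2 or L-02 cells were exposed to 100 µM of each compound for 60 min and then harvested. Lysates were mixed with Griess reagent for 10 min at 37 °C and absorbance was read at 550 nm. NO release is expressed as nitrite, reported as mean ± SD of three independent experiments.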

HepG2 [2] = experiment: Cell cycle arrest in human HepG2 cells assessed as S phase accumulation at 0.125 uM after 48 hrs by propidium iodide staining based flow cytometry (reference value: 43.88%); type: functional
In short: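 HepG-2 cells were plated and grown 24 h at 37 °C, then treated 48 h at 0, 0.0625, 0.125 or 0.25 µM, with 0.1% DMSO as control. Cells were fixed overnight in 70% ethanol at 4 °C, treated with RNase A and stained with propidium iodide. DNA content was measured by flow cytometry to give cell-cycle phase distribution.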

HepG2 [3] = experiment: Cell cycle arrest in human HepG2 cells assessed as G1 phase accumulation at 0.0625 uM after 48 hrs in presence of hemoglobin by propidium iodide staining based flow cytometry (reference value: 52.93%); type: functional
HepG2 [4] = experiment: Cell cycle arrest in human HepG2 cells assessed as S phase accumulation at 0.0625 uM after 48 hrs in presence of hemoglobin by propidium iodide staining based flow cytometry (reference value: 36.40%); type: functional
HepG2 [5] = experiment: Cell cycle arrest in human HepG2 cells assessed as G1 phase accumulation at 0.125 uM after 48 hrs in presence of hemoglobin by propidium iodide staining based flow cytometry (reference value: 52.93%); type: functional
HepG2 [6] = experiment: Cell cycle arrest in human HepG2 cells assessed as G1 phase accumulation at 0.25 uM after 48 hrs in presence of hemoglobin by propidium iodide staining based flow cytometry (reference value: 52.93%); type: functional
HepG2 [7] = experiment: Cell cycle arrest in human HepG2 cells assessed as S phase accumulation at 0.25 uM after 48 hrs in presence of hemoglobin by propidium iodide staining based flow cytometry (reference value: 36.40%); type: functional
HepG2 [8] = experiment: Induction of apoptosis in human HepG2 cells assessed as nuclear fragmentation at 0.0625 to 0.25 uM measured after 48 hrs by Hoechst 33258 staining based fluorescent microscopic analysis; type: functional, cell-based
HepG2 [9] = experiment: Induction of apoptosis in human HepG2 cells assessed as late apoptotic cells at 0.0625 uM after 48 hrs by […] based flow cytometry (reference value: 3.36%); type: functional
HepG2 [10] = experiment: Induction of apoptosis in human HepG2 cells assessed as early apoptotic cells at 0.125 uM after 48 hrs by […] based flow cytometry (reference value: 3.18%); type: functional
HepG2 [11] = experiment: Induction of apoptosis in human HepG2 cells assessed as late apoptotic cells at 0.125 uM after 48 hrs by […] (reference value: 3.36%); type: functional
HepG2 [12] = experiment: Induction of apoptosis in human HepG2 cells assessed as necrotic cells at 0.125 uM after 48 hrs by Annexin V-APC/7-AAD staining based flow cytometry (reference value: 2.40%); type: functional
HepG2 [13] = experiment: Induction of apoptosis in human HepG2 cells assessed as viable cells at 0.125 uM after 48 hrs by Annexin V-APC/7-AAD staining based flow cytometry (reference value: 91.07%); type: functional; details: HepG2, 48 h, read-out: Activity
HepG2 [14] = experiment: Induction of apoptosis in human HepG2 cells assessed as late apoptotic cells at 0.25 uM after 48 hrs by […] based flow cytometry (reference value: 3.36%); type: functional
HepG2 [15] = experiment: Induction of apoptosis in human HepG2 cells assessed as necrotic cells at 0.25 uM after 48 hrs by Annexin V-APC/7-AAD staining based flow cytometry (reference value: 2.40%); type: functional
HepG2 [16] = experiment: Induction of apoptosis in human HepG2 cells assessed as viable cells at 0.25 uM after 48 hrs by Annexin V-APC/7-AAD staining based flow cytometry (reference value: 91.07%); type: functional; details: HepG2, 48 h, read-out: Activity
HepG2 [17] = experiment: Induction of apoptosis in human HepG2 cells assessed as early apoptotic cells at 0.0625 uM after 48 hrs in presence of hemoglobin by Annexin V-APC/7-AAD staining based flow cytometry (reference value: 3.18%); type: functional
HepG2 [18] = experiment: Induction of apoptosis in human HepG2 cells assessed as late apoptotic cells at 0.25 uM after 48 hrs in presence of hemoglobin by Annexin V-APC/7-AAD staining based flow cytometry (reference value: 3.36%); type: functional
HepG2 [19] = experiment: Induction of apoptosis in human HepG2 cells after 48 hrs by […]; type: functional, cell-based
HepG2 [20] = experiment: Induction of apoptosis in human HepG2 cells assessed as cell population with intact mitochondrial membrane potential at 0.125 uM measured after 48 hrs by JC-1 staining based flow cytometry (reference value: 98.51%); type: functional
In short: (§1)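 HepG-2 cells were exposed 48 h to 0.0625, 0.125 or 0.25 µM or to vehicle, then washed in PBS and stained with JC-1 in the dark. Red aggregate versus green monomer fluorescence was measured by flow cytometry to give the percentages of cells with healthy versus collapsed mitochondrial membrane potential.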

HepG2 [21] = experiment: Induction of apoptosis in human HepG2 cells assessed as cell population with intact mitochondrial membrane potential at 0.25 uM measured after 48 hrs by JC-1 staining based flow cytometry (reference value: 98.51%); type: functional; in short: as §1
HepG2 [22] = experiment: Induction of mitochondrial membrane potential loss in human HepG2 cells measured after 48 hrs by JC-1 staining based flow cytometry; type: functional, cell-based
In short: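 After 48 h exposure to 0.0625, 0.125 or 0.25 mM (so in the source) or vehicle, HepG-2 cells washed in PBS and stained with JC-1 in the dark. Flow cytometry scored cells with healthy (red aggregate) versus collapsed (green monomer) mitochondrial membrane potential.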

HepG2 [23] = experiment: Upregulation of Bax level in human HepG2 cells up to 0.25 uM after 48 hrs by Western blot method; type: functional, cell-based
HepG2 [24] = experiment: Upregulation of total Cyt c level in human HepG2 cells up to 0.25 uM after 48 hrs by Western blot method; type: functional, cell-based
HepG2 [25] = experiment: Downregulation of Bcl-xl level in human HepG2 cells up to 0.25 uM after 48 hrs by Western blot method; type: functional, cell-based
In short: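 HepG-2 cells were exposed 48 h to 0, 0.0625, 0.125 or 0.25 µM and lysed on ice for 20 min. Equal protein loads were run on 12% SDS-PAGE and transferred to PVDF. Membranes were probed overnight at 4 °C with primary antibodies, then with HRP-conjugated secondaries, and detected by ECL chemiluminescence.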

- Drug metabolism [1]: 22.4 µM
SMILES: C[C@H]1CCC/C=C/[C@@H]2C[C@H](OC(=O)CCCC(=O)OCCOc3no[n+]([O-])c3S(=O)(=O)c3ccccc3)C[C@H]2[C@H](OC(=O)CCCC(=O)OCCOc2no[n+]([O-])c2S(=O)(=O)c2ccccc2)/C=C/C(=O)O1
- IC50 (L02): 6 µM
- Activity (HepG2 [2]): 51.22%
- Activity (HepG2 [3]): 68.06%
- Activity (HepG2 [4]): 24.74%
- Activity (HepG2 [5]): 63.24%
- Activity (HepG2 [6]): 72.34%
- Activity (HepG2 [7]): 22.37%
- Activity (HepG2 [8]): Active
- Activity (HepG2 [9]): 11.76%
- Activity (HepG2 [10]): 13.23%
- Activity (HepG2 [11]): 21.42%
- Activity (HepG2 [12]): 2.4%
- viability at 0.125 µM (HepG2 [13]): 63%
- Activity (HepG2 [14]): 40.21%
- Activity (HepG2 [15]): 5.47%
- viability at 0.25 µM (HepG2 [16]): 39.3%
- Activity (HepG2 [17]): 3.25%
- Activity (HepG2 [18]): 12.24%
- Activity (HepG2 [19]): Dose-dependent effect
- Activity (HepG2 [20]): 64.55%
- Activity (HepG2 [21]): 39.86%
- Activity (HepG2 [22]): Dose-dependent effect
- Activity (HepG2 [23]): Active
- Activity (HepG2 [24]): Active
- Activity (HepG2 [25]): Active
